Experiment [1] has as its system Plasmodium falciparum. Briefly: Antimalarial activity against asexual stage of Plasmodium falciparum 3D7 infected in O-positive erythrocytes assessed as reduction in parasite growth incubated for 72 hrs by SYBR Green I dye-based spectrophotometric analysis. The format is functional, organism-based. The conditions noted are these: 3D7, 72 h.
In experiment [2] the test system is Plasmodium falciparum. Briefly: Antimalarial activity against sexual stage of Plasmodium falciparum 3D7 gametocytes assessed as reduction in parasite growth incubated for 3 days by alamar blue staining based assay. The format is functional, organism-based. As to conditions: 3D7, 72 h.
Experiment [3] has as its system Plasmodium falciparum. Put plainly: Antimalarial activity against Plasmodium falciparum NF54 early gametocytes transfected with luciferase gene incubated for 48 hrs by luciferase reporter gene assay. Type of experiment: functional, organism-based. The conditions noted are these: NF54, 48 h. The method, boiled down: (§1)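 Gametocytes of NF54-Pfs16-GFP-Luc, early (>95% stage II/III) or late (>90% stage IV/V); luciferase read-out. IC50 is the concentration giving 50% reduction of luminescence; mean ± SEM of n = 3 independent biological replicates.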
For orientation: Reporter assays use an easily measured gene product as a stand-in for the process of interest.

Experiment [4] concerns Plasmodium falciparum. Put plainly: Antimalarial activity against asexual stage of Plasmodium falciparum W2 assessed as reduction in parasite growth incubated for 96 hrs by SYBR Green I dye-based fluorescence assay. Type of experiment: functional, organism-based. As to conditions: W2, 96 h.
In experiment [5] the test system is Plasmodium falciparum. Briefly: Antimalarial activity against Plasmodium falciparum NF54 incubated for 48 hrs by [3H]-hypoxanthine incorporation assay. The format is functional, organism-based.
Experiment [6] relates to Plasmodium falciparum. Briefly: Antimalarial activity against asexual stage of Plasmodium falciparum NF54 assessed as reduction in parasite growth incubated for 96 hrs by SYBR Green I dye-based fluorescence assay. The conditions noted are these: NF54, 96 h. The format is functional, organism-based. The method, boiled down:
(§2)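 Asexual NF54, K1 and W2 parasites; proliferation read as SYBR Green I fluorescence. IC50 is the concentration giving 50% of the net SYBR Green I fluorescence of untreated control cultures; mean ± SEM of n = 3 independent biological replicates.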

Experiment [7] in a line: Redox cycling activity of the compound […] measured after 45 mins by phenol red reagent based horseradish peroxidase coupled assay. The method, boiled down:
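Redox cycling EC50 determined by the phenol red horseradish peroxidase assay.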

The test system of another experiment is CHO-K1. Briefly: Cytotoxicity against CHOK1 cells assessed as reduction in cell viability incubated for 48 hrs by CellTiter 96 aqueous one solution assay. The format is cell-based. As to conditions: Cricetulus griseus, CHO-K1, 48 h. The essentials: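 Cell growth measured by a tetrazolium dye assay. IC50 is the concentration reducing growth by 50% relative to untreated cultures; mean ± SD of n = 3 separate determinations.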

Experiment [8] has as its system Plasmodium falciparum. Put plainly: Antimalarial activity against Plasmodium falciparum K1 incubated for 48 hrs by [3H]-hypoxanthine incorporation assay. The format is functional, organism-based.
Experiment [9] deals with Plasmodium falciparum. Briefly: Antimalarial activity against asexual stage of Plasmodium falciparum Dd2 infected in erythrocytes assessed as reduction in parasite growth incubated for 48 hrs under hypoxic condition by Hoechst 33342 staining based flow cytometry. Type of experiment: functional, organism-based. As to conditions: Dd2, 48 h. The essentials:
(§3)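 Asexual Dd2 and 3D7 parasites in erythrocytes; DNA content of infected cells measured by Hoechst 33342 staining and FACS. IC50 is the concentration giving 50% of the net fluorescence of untreated control cultures; mean ± SD of n = 3 separate determinations.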
(In general: Flow cytometry measures light scatter and fluorescence of single cells or particles in a stream.)

Experiment [10] deals with Plasmodium falciparum. Put plainly: Antimalarial activity against asexual stage of Plasmodium falciparum 3D7 infected in erythrocytes assessed as reduction in parasite growth incubated for 48 hrs under hypoxic condition by Hoechst 33342 staining based flow cytometry. Type of experiment: functional, organism-based. As to conditions: 3D7, 48 h. The essentials:
as §3

The test system of experiment [11] is Plasmodium falciparum. Put plainly: Antimalarial activity against asexual stage of Plasmodium falciparum K1 assessed as reduction in parasite growth incubated for 96 hrs by SYBR Green I dye-based fluorescence assay. Type of experiment: functional, organism-based. As to conditions: K1, 96 h. The method, boiled down:
as §2

Experiment [12] relates to Plasmodium falciparum. Put plainly: Antimalarial activity against Plasmodium falciparum NF54 late gametocytes transfected with luciferase gene incubated for 48 hrs by luciferase reporter gene assay. The format is functional, organism-based. The conditions noted are these: NF54, 48 h. The essentials:
as §1

Experiment [13] concerns Plasmodium falciparum. Put plainly: Antimalarial activity against Plasmodium falciparum TM90C2B incubated for 48 hrs by [3H]-hypoxanthine incorporation assay. The format is functional, organism-based.

This passage reports EC50, IC50 and Activity results from ChEMBL document CHEMBL4334542, “Antimalarial N 1,N 3-Dialkyldioxonaphthoimidazoliums: Synthesis, Biological Activity, and Structure-activity Relationships” (ACS Med Chem Lett, 2020).

Each structure is given as a SMILES string. Active and inactive are the calls of the source. No cut-off for these calls is given here.

As usually defined, the EC50 is the concentration needed to bring the measured effect to its halfway point. As a reminder, the IC50 is the concentration needed to halve the response being measured.

Take `CCOc1ccc(-[n+]2c3c(n(C)c2C)C(=O)c2ccccc2C3=O)cc1`: the EC50 in the experiment with Plasmodium falciparum [1] stood at 1 nM; in the experiment with Plasmodium falciparum [2] it was 93 nM.
In the case of `CCOc1ccc(N(C(C)=O)C2=C(NC)C(=O)c3ccccc3C2=O)cc1`, the figures for the EC50 with Plasmodium falciparum [1] and with Plasmodium falciparum [2] were 1 nM and 122 nM, respectively.
Taken in the same sequence, the figures for `CCOc1ccc(N(C(C)=O)C2=C(N(C)C)C(=O)c3ccccc3C2=O)cc1` were 32 nM and 319 nM.
`CCCCn1c2c([n+](CC)c1C)C(=O)c1ccccc1C2=O`: the IC50 in the experiment on Plasmodium falciparum [3] worked out at 268 nM; with Plasmodium falciparum [4], 2.88 nM; in the experiment on Plasmodium falciparum [5] it was 1 nM; in the experiment with Plasmodium falciparum [6], 1.64 nM; with CHO-K1 it was 37000 nM; with Plasmodium falciparum [8], 1.8 nM. The IC50 with Plasmodium falciparum [9] came out at 9.1 nM; in the experiment on Plasmodium falciparum [10], 4.2 nM; with Plasmodium falciparum [11], 2.4 nM; with Plasmodium falciparum [12] it was 320 nM; with Plasmodium falciparum [13], 1.4 nM. Further, the result in experiment [7] was Active.
With `CCCn1c2c([n+](C(C)C)c1C)C(=O)c1ccccc1C2=O`, the IC50 with Plasmodium falciparum [3] is 162 nM; in the experiment on Plasmodium falciparum [4], 2.2 nM; in the experiment on Plasmodium falciparum [5], 1 nM; with Plasmodium falciparum [6], 2.28 nM; in the experiment on CHO-K1, 26800 nM; with Plasmodium falciparum [8], 2.1 nM. Further, the IC50 in the experiment on Plasmodium falciparum [9] worked out at 8 nM; with Plasmodium falciparum [10] it was 4 nM; in the experiment with Plasmodium falciparum [11], 3.1 nM; in the experiment on Plasmodium falciparum [12] it was 567 nM; in the experiment with Plasmodium falciparum [13], 1.8 nM. For the same compound, in experiment [7], the result was Active.
